Calls of active or inactive are those of the source.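 The calls were made as follows, unless noted: active = viability at or below 10% of carrier control in both of two separate runs; inconclusive = viability at or below 10% in only one of the two runs; inactive = the rest.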
Assays:
[1] = reducers of endogenous Her2 protein level, primary screen, SKBR3 breast tumor cells, AlphaScreen, ATP viability (AID 461;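 active = Her2 level under about 52% in both replicate screens, with viability over 70% of control, limit read from the data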;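 as to Her2 level: lower value means less Her2 protein in the cells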;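 as to viability: percent of carrier control wells set as 100% viability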); conditions: 18-24 h, measured here: SKBR3 viability, ATP luminescence, at 10 µM
[2] = target: Receptor tyrosine-protein kinase erbB-2 (Homo sapiens) (UniProt P04626); test: as above; conditions: 18-24 h, at 10 µM, stronger effect = lower value
Receptor tyrosine-protein kinase erbB-2 (Homo sapiens), sequence (P04626 whole entry, looked up): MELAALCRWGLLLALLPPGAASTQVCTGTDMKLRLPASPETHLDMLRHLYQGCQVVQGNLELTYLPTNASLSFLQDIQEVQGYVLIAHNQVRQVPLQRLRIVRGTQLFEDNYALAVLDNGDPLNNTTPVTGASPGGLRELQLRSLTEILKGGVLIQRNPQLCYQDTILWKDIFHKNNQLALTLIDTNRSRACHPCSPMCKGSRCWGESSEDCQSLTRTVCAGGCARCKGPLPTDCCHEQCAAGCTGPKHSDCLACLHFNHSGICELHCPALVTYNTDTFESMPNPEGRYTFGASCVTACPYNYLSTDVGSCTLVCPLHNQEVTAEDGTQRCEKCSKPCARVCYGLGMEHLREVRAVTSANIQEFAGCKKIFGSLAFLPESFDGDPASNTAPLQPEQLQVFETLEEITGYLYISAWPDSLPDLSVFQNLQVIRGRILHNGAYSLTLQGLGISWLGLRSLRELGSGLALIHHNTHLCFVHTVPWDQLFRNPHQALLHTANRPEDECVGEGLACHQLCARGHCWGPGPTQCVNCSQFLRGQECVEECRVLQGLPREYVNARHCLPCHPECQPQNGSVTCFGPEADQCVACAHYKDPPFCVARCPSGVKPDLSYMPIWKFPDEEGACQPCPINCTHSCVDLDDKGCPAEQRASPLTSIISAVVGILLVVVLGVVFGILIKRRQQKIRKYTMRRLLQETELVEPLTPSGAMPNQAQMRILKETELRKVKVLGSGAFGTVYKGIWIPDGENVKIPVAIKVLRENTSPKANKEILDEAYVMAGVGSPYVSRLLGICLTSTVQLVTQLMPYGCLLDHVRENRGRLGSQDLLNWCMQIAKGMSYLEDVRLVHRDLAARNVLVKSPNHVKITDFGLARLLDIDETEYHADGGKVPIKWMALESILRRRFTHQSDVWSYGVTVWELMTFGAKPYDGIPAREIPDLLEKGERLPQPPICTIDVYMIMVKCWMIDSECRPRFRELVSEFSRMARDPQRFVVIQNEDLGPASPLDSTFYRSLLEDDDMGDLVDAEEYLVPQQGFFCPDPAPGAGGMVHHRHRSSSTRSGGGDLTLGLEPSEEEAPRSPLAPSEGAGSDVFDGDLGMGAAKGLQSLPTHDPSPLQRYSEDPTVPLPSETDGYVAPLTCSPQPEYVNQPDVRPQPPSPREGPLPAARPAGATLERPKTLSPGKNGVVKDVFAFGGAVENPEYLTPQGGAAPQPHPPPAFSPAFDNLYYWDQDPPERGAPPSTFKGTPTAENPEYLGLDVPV

[3] = SK-BR-3 cell growth inhibitors, pilot screen, 24 h, human (AID 572); conditions: SK-BR-3 viability, CellTiter-Glo luminescence, at 10 µM, stronger effect = lower value;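 also: compound exposure lasted between 18 and 24 h rather than exactly 24 h; 100% = carrier-treated control wells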
[4] = HUVEC growth inhibition – cell-based, human, primary screen (AID 575;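 active = viability at or below 30% in both replicate assays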;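 also: 100% = median of untreated cell wells with 0.1% DMSO on each plate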); conditions: HUVEC proliferation, CellTiter-Glo luminescence, 72 h; at 10 µM; stronger effect = lower value
Outline: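 Assay system: primary human umbilical vein endothelial cells / Buffer or medium: endothelial basal medium with 2% FBS plus growth supplements / Compound dosing: one dose, 10 µM final, 0.1% DMSO / Timing: 72 h treatment at 37 °C / Signal: CTG luminescence / Benchmarks: 32 DMSO-only cell-control wells (high), 32 MePR drug-control wells (low) per plate / Plate: collagen-coated 384-well format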

[5] = growth inhibitors of H69AR lung tumor, primary screen, human, duplicate replicates (AID 580;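 active = viability at or under a set limit in both replicates, limit being median viability minus 3 SD, cut at about 48% in these data, passing the limit was not always enough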;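 also: 100% = mean luminescence of untreated wells and 0% = no signal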); conditions: H69AR lung tumor cells viability, ATP luminescence, 72 h; at 10 µM; stronger effect = lower value
[6] = reversal of MRP1-mediated doxorubicin resistance, pilot screen, H69AR cells, doxorubicin co-treatment (AID 601;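 active = viability loss from added drug above about 55%, and viability with drug at most 40%, in both replicates, limit read from the data, passing the limit was not always enough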); conditions: CellTiter-Glo, 72 h, at 10 µM; for differential viability (reversal): stronger effect = higher value
[7] = 384-well plate pilot, post-Golgi transport modulator project, inhibition of yeast transport mutant growth (AID 636; in the data active = inhibition above about 31%); conditions: absorbance 615 nm, about 18 h, stronger effect = higher value
[8] = growth suppression of yeast trafficking mutant, preliminary HTS, modulators of trafficking downstream of Golgi apparatus project, 1536-format plate, OD 615 nm (AID 637; in the data active = inhibition above about 30%); conditions: yeast transport mutant growth, absorbance 615 nm, 18 h; stronger effect = higher value
[9] = H69AR cells + 2 uM doxorubicin, measured here: viability with 2 uM doxorubicin, stronger effect = lower value
[10] = H69AR cells, compound alone cytotoxicity

SMILES | viability [1] [%] | Her2 level [2] | viability [3] | viability [4] | viability [5] | differential viability (reversal) ([6]; H69AR cells + 2 uM doxorubicin) | viability [6, 9] [%] | viability [6, 10] [%] | inhibition [7] | inhibition [8]
CCn1c(CC(=O)Nc2cccc(OC)c2)nnc1SCC(=O)Nc1nccs1 | 98 | 102% (inactive) | 98% (inactive) | 94.5% (inactive) | 101% (inactive) | 4.37% (inactive) | 97 | 101 | -7.6% (inactive) | -2.26% (inactive)
CC1=C(C(=O)OCc2ccccc2)C(c2ccc(C)o2)C2=C(CCCC2=O)N1 (stereo not given) | 72 | 88% (inactive) | 72% (inactive) | 113% (inactive) | 103% (inactive) | 13.5% (inactive) | 89.1 | 103 | -6.89% (inactive) | 6.07% (inactive)
Cc1cc(C)c(C#N)c(SCc2[nH]nc3c2C(c2ccccc2)C(C#N)=C(N)O3)n1 (stereo not given) | 93 | 80.5% (inactive) | 93% (inactive) | 85.3% (inactive) | 99.7% (inactive) | 4.6% (inactive) | 95.1 | 99.7 | -5.33% (inactive) | -4.03% (inactive)
Brc1ccc(-c2cn3cccnc3n2)cc1 | 130 | 97.5% (inactive) | 130% (inactive) | 86.3% (inactive) | 104% (inactive) | 6.97% (inactive) | 97.1 | 104 | -3.87% (inactive) | 0.97% (inactive)
O=C(CCN1C(=O)C2C3C=CC(C3)C2C1=O)Nc1c(F)cc(F)cc1Br (stereo not given) | 99.5 | 91.5% (inactive) | 99.5% (inactive) | 90.2% (inactive) | 103% (inactive) | 20.3% (inactive) | 82.6 | 103 | 1.08% (inactive) | -4.13% (inactive)
O=C(Cn1cnc2ccccc2c1=O)NCCC(=O)N1CCN(Cc2ccccc2)CC1 | 89 | 90% (inactive) | 89% (inactive) | 98.6% (inactive) | 89.8% (inactive) | 4.66% (inactive) | 85.2 | 89.8 | 0.52% (inactive) | 0.98% (inactive)
CC1CN(C(=O)c2cc3cc(Cl)cc(Cl)c3oc2=O)CC(C)O1 (stereo not given) | 83.5 | 102% (inactive) | 83.5% (inactive) | 96.8% (inactive) | 92.4% (inactive) | 4.73% (inactive) | 87.7 | 92.4 | -3.47% (inactive) | 23.8% (inactive)
CCN(c1cccc(C)c1)S(=O)(=O)c1ccc2[nH]c(=O)c(=O)[nH]c2c1 | 108 | 75% (inactive) | 108% (inactive) | 88.7% (inactive) | 92.1% (inactive) | 1.35% (inactive) | 90.8 | 92.1 | -2.24% (inactive) | 0.91% (inactive)
O=C(COc1ccccc1Cl)NCc1ccco1 | 89.5 | 78.5% (inactive) | 89.5% (inactive) | 103% (inactive) | 107% (inactive) | 15.4% (inactive) | 91.6 | 107 | -0.81% (inactive) | -3.93% (inactive)
COc1ccc(CNc2nc(SCC(=O)NCc3ccco3)nc3ccccc23)cc1 | 80 | 90.5% (inactive) | 80% (inactive) | 84.6% (inactive) | 94.4% (inactive) | 17.6% (inactive) | 76.7 | 94.4 | -3.6% (inactive) | -4.26% (inactive)
CCN(CC)Cc1nc2c(c(=O)[nH]1)C1(CCCCC1)Cc1ccccc1-2 | 87 | 82.5% (inactive) | 87% (inactive) | 93.6% (inactive) | 72.8% (inactive) | -18.9% (inactive) | 91.7 | 72.8 | -5.07% (inactive) | 0.16% (inactive)
COc1ccc(OCC(=O)N2CCN(C(=O)Cc3ccccc3)CC2)cc1 | 90 | 96% (inactive) | 90% (inactive) | 101% (inactive) | 84.6% (inactive) | -12.1% (inactive) | 96.7 | 84.6 | 0% (inactive) | 23.2% (inactive)
CCn1c(COc2cccc3ccccc23)nnc1SCC(N)=O | 96 | 75% (inactive) | 96% (inactive) | 91% (inactive) | 91.1% (inactive) | 13% (inactive) | 78.2 | 91.1 | -4.21% (inactive) | 0.18% (inactive)
COCCN1C(=O)C(=O)/C(=C(/O)c2ccc(OC(C)C)cc2)C1c1cccnc1 (stereo not given) | 94.5 | 86.5% (inactive) | 94.5% (inactive) | 89.7% (inactive) | 92.6% (inactive) | 5.24% (inactive) | 87.4 | 92.6 | -3.55% (inactive) | 3.33% (inactive)
CC(C)C(=O)Nc1ccc2c(c1)nc1n2CCSC1 | 104 | 95% (inactive) | 104% (inactive) | 111% (inactive) | 95.4% (inactive) | 10.4% (inactive) | 85 | 95.4 | -0.78% (inactive) | -6.83% (inactive)
Cc1ccc2c(c1)-c1cc(C)nn1C(c1ccc3c(c1)OCO3)N2 (stereo not given) | 100 | 100% (inactive) | 100% (inactive) | 54% (inactive) | 87.2% (inactive) | -11.2% (inactive) | 98.4 | 87.2 | -2.76% (inactive) | -3.55% (inactive)
CCOCCCNC(=O)CS(=O)(=O)Cc1nc(-c2cccc(OC)c2)oc1C | 128 | 92% (inactive) | 128% (inactive) | 88.4% (inactive) | 84% (inactive) | -3.73% (inactive) | 87.8 | 84 | -4.81% (inactive) | 5.24% (inactive)
Cn1cnc(S(=O)(=O)Nc2ccc(C(F)(F)F)cc2)c1 | 86 | 98.5% (inactive) | 86% (inactive) | 105% (inactive) | 91.7% (inactive) | 6.29% (inactive) | 85.4 | 91.7 | 1.41% (inactive) | -11.7% (inactive)
CC(C)C1Cc2c(C#N)c(N)sc(=S)c2CO1 (stereo not given) | 85 | 108% (inactive) | 85% (inactive) | 64.2% (inactive) | 93.9% (inactive) | -2.34% (inactive) | 96.2 | 93.9 | -4.03% (inactive) | -2.13% (inactive)
COCCn1c(-c2ccc(OC)c(OC)c2)nc2ccccc21 | 93 | 108% (inactive) | 93% (inactive) | 105% (inactive) | 95.8% (inactive) | 4.81% (inactive) | 91 | 95.8 | -4.67% (inactive) | -5.81% (inactive)
Cn1c(=O)c2c3c(sc2n2c(SCc4ccccc4)nnc12)CCCC3 | 77 | 91.5% (inactive) | 77% (inactive) | 88.8% (inactive) | 87.5% (inactive) | 9.04% (inactive) | 78.4 | 87.5 | -2.93% (inactive) | -1.75% (inactive)
O=C(Cn1ccc2ccccc2c1=O)Nc1ccc2c(c1)OCO2 | 104 | 95.5% (inactive) | 104% (inactive) | 95.7% (inactive) | 107% (inactive) | 14.8% (inactive) | 92.2 | 107 | 1.49% (inactive) | -3.17% (inactive)
Cc1ccccc1-n1c(=O)cc(NCc2ccc3c(c2)OCO3)[nH]c1=O | 94.5 | 89.5% (inactive) | 94.5% (inactive) | 104% (inactive) | 103% (inactive) | 2.75% (inactive) | 100 | 103 | -2.57% (inactive) | 1.75% (inactive)
CC(=O)c1cc(-c2ccc(F)cc2)n(CCC(=O)Nc2cc(C)[nH]n2)c1C | 105 | 82.5% (inactive) | 105% (inactive) | 102% (inactive) | 104% (inactive) | 18.3% (inactive) | 85.5 | 104 | -6.62% (inactive) | 2.46% (inactive)
O=c1c2[nH]c3ccccc3c2ncn1CCCn1ccnc1 | 92 | 77.5% (inactive) | 92% (inactive) | 93.7% (inactive) | 96.8% (inactive) | 1.08% (inactive) | 95.7 | 96.8 | -3.77% (inactive) | -0.83% (inactive)
CC(=O)N(CCN(C(C)=O)c1ccccc1)c1ccccc1 | 105 | 93% (inactive) | 105% (inactive) | 88.8% (inactive) | 91.7% (inactive) | 11.7% (inactive) | 80 | 91.7 | -1.95% (inactive) | -1.64% (inactive)
COc1cccc2cc(C(=O)C3=C(O)C(=O)N(CCCN4CCOCC4)C3c3ccncc3)oc12 (stereo not given) | 98 | 142% (inactive) | 98% (inactive) | 110% (inactive) | 96.8% (inactive) | -2.74% (inactive) | 99.6 | 96.8 | -5.19% (inactive) | -5.5% (inactive)
COc1ccc(N(CC(=O)N2CCN(Cc3ccc4c(c3)OCO4)CC2)S(C)(=O)=O)cc1OC | 106 | 89.5% (inactive) | 106% (inactive) | 108% (inactive) | 96.2% (inactive) | 9.96% (inactive) | 86.2 | 96.2 | -8.67% (inactive) | -2.58% (inactive)
COc1ccc(S(=O)(=O)N2CCSC2c2ccccc2)cc1 (stereo not given) | 82 | 90.5% (inactive) | 82% (inactive) | 79.9% (inactive) | 76.9% (inactive) | -13.8% (inactive) | 90.7 | 76.9 | -2.7% (inactive) | -2.95% (inactive)
